Test results taken from ChEMBL document CHEMBL1128288, “7-Azetidinylquinolones as antibacterial agents. 3. Synthesis, properties and structure-activity relationships of the stereoisomers containing a 7-(3-amino-2-methyl-1-azetidinyl) moiety” (J Med Chem, 1995).
Converted amounts (≈) assume the structure as drawn.

Tests used:
[1] = Solubility at pH 7.4 buffer.; format: physicochemical
Summary of the method: (§1)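 Excess solid was shaken 24 h at 25 °C in water or in 0.05 M phosphate buffer pH 7.4, then filtered (0.22 µm) with the first portion discarded. The filtrate was diluted with 0.1 N HCl or NaOH and measured spectrophotometrically at the compound's absorbance maximum.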

[2] = Solubility in water was determined at 25 degrees Centigrade; format: physicochemical; summary of the method: as §1
Bacillus subtilis = assay: In vitro antibacterial activity measured as minimum inhibitory concentration was evaluated on Bacillus subtilis ATCC 6633(Bs).; format: functional; settings: Bacillus subtilis, ATCC 6633; read-out: MIC
Summary of the method: (§2)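 Serial 2-fold agar dilution in Mueller Hinton medium, run side by side with reference quinolones. Inoculum 10^5 cfu/mL; compound range 0.007–16 µg/mL.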

Klebsiella pneumoniae = assay: In vitro antibacterial activity measured as minimum inhibitory concentration was evaluated on klebsiella pneumoniae ATCC 10031 (Kp).; format: functional; settings: Klebsiella pneumoniae, ATCC 10031; read-out: MIC
Summary of the method: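 Serial 2-fold agar dilution in Mueller Hinton medium, run side by side with reference quinolones.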

Pseudomonas aeruginosa [3] = assay: In vivo efficacy as ED50 against Pseudomonas aeruginosa HS-116 by oral administration in mice.; format: functional; settings: Pseudomonas aeruginosa, po; read-out: ED50
Summary of the method: (§3)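 Mice, 4 groups of 10, infected intraperitoneally with slightly more than the LD100 of the organism. A single oral dose was given immediately after infection, with four doses (one per group) chosen from in vitro activity. Survival was scored after one week. ED50 (total dose, mg/kg, protecting 50%) was interpolated among group survival rates.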

Staphylococcus aureus [4] = assay: In vivo efficacy as ED50 against Staphylococcus aureus HS-93 by oral administration in mice.; format: functional; settings: Staphylococcus aureus, po; read-out: ED50; summary of the method: as §3
Escherichia coli [5] = assay: In vivo efficacy as ED50 against Escherichia coli HM-42 by oral administration in mice.; format: functional; settings: Escherichia coli, po; read-out: ED50; summary of the method: as §3
Pseudomonas aeruginosa [6] = assay: In vitro antibacterial activity measured as minimum inhibitory concentration was evaluated on Pseudomonas aeruginosa ATCC 10145 (Pa).; format: functional; settings: Pseudomonas aeruginosa, ATCC 10145; read-out: MIC; summary of the method: as §2
Escherichia coli [7] = assay: In vitro antibacterial activity measured as minimum inhibitory concentration, was evaluated on Escherichia coli ATCC 23559(Ec).; format: functional; settings: Escherichia coli, ATCC 23559; read-out: MIC; summary of the method: as §2
[8] = mouse, in vivo, po, 50 mg/kg
Bacillus cereus = assay: In vitro antibacterial activity measured as minimum inhibitory concentration was evaluated on Bacillus cereus ATCC 11778 (Bc).; format: functional; settings: Bacillus cereus, ATCC 11778; read-out: MIC; summary of the method: as §2
Enterobacter cloacae = assay: In vitro antibacterial activity measured as minimum inhibitory concentration, was evaluated on Enterobacter cloacae ATCC 23355 (Ecl).; format: functional; settings: Enterobacter cloacae, ATCC 23355; read-out: MIC
Proteus vulgaris = assay: In vitro antibacterial activity measured as minimum inhibitory concentration was evaluated on proteus vulgaris ATCC 8427 (Pv).; format: functional; settings: Proteus vulgaris, ATCC 8427; read-out: MIC; summary of the method: as §2
Staphylococcus aureus [9] = assay: In vitro antibacterial activity measured as minimum inhibitory concentration was evaluated on Staphylococcus aureus ATCC 25178 (Sa).; format: functional; settings: Staphylococcus aureus, ATCC 25178; read-out: MIC; summary of the method: as §2
[10] = tested on: Staphylococcus epidermidis; assay: In vitro antibacterial activity measured as minimum inhibitory concentration was evaluated on Staphylococcus epidermidis ATCC 155-1 (Se).; format: functional; settings: Staphylococcus epidermidis, ATCC 155-1; read-out: MIC; summary of the method: as §2
Enterococcus faecalis = assay: In vitro antibacterial activity measured as minimum inhibitory concentration was evaluated on Streptococcus faecalis ATCC 10541 (Sf).; format: functional; settings: Enterococcus faecalis, ATCC 10541; read-out: MIC; summary of the method: as §2
Morganella morganii = assay: In vitro antibacterial activity measured as minimum inhibitory concentration was evaluated on morganella morganii ATCC 8019 (Mm).; format: functional; settings: Morganella morganii, ATCC 8019; read-out: MIC; summary of the method: as §2

Row | SMILES | solubility [1] [µg/mL] | solubility [2] [µg/mL] | MIC (Bacillus subtilis) [µg/mL] | MIC (Klebsiella pneumoniae) [µg/mL] | MIC (Pseudomonas aeruginosa [6]) [µg/mL] | MIC (Escherichia coli [7]) [µg/mL] | AUC [8] [ng·h/mL] | MIC (Bacillus cereus) [µg/mL] | MIC (Enterobacter cloacae) [µg/mL] | MIC (Proteus vulgaris) [µg/mL] | MIC (Staphylococcus aureus [9]) [µg/mL] | MIC [10] [µg/mL] | MIC (Enterococcus faecalis) [µg/mL] | MIC (Morganella morganii) [µg/mL] | ED50 (Pseudomonas aeruginosa [3]) [mg/kg] | ED50 (Staphylococcus aureus [4]) [mg/kg] | ED50 (Escherichia coli [5]) [mg/kg]
1 | C[C@@H]1[C@@H](NC(=O)[C@@H](C)N)CN1c1nc2c(cc1F)c(=O)c(C(=O)O)cn2C1CC1 | > 500 | > 500 | 0.5 (≈ 1.24 µM) | 8 (≈ 19.8 µM) | 16 (≈ 39.7 µM) | 1 (≈ 2.48 µM) | 0 | 1 (≈ 2.48 µM) | 4 (≈ 9.92 µM) | 8 (≈ 19.8 µM) | 1 (≈ 2.48 µM) | 0.25 (≈ 0.62 µM) | 1 (≈ 2.48 µM) | 8 (≈ 19.8 µM) |  |  | 
2 | C[C@@H]1[C@@H](N)CN1c1nc2c(cc1F)c(=O)c(C(=O)O)cn2-c1ccc(F)cc1F |  |  | 0.25 (≈ 0.618 µM) | 0.25 (≈ 0.618 µM) | 8 (≈ 19.8 µM) | 0.5 (≈ 1.24 µM) | 28300 | 0.5 (≈ 1.24 µM) | 1 (≈ 2.47 µM) | 2 (≈ 4.95 µM) | 0.5 (≈ 1.24 µM) | 0.5 (≈ 1.24 µM) | 4 (≈ 9.89 µM) | 1 (≈ 2.47 µM) | 400 | 8.6 | 10.3
3 | C[C@H](N)C(=O)N[C@@H]1CN(c2cc3c(cc2F)c(=O)c(C(=O)O)cn3-c2ccc(F)cc2F)[C@H]1C | > 500 | > 500 | 0.5 (≈ 1.05 µM) | 2 (≈ 4.22 µM) | 8 (≈ 16.9 µM) | 1 (≈ 2.11 µM) |  | 1 (≈ 2.11 µM) | 2 (≈ 4.22 µM) | 16 (≈ 33.7 µM) | 1 (≈ 2.11 µM) | 16 (≈ 33.7 µM) | 8 (≈ 16.9 µM) | 4 (≈ 8.43 µM) |  |  | 

More lines, main results first:

Row | solubility [1] [µg/mL] | solubility [2] [µg/mL] | MIC (Bacillus subtilis) [µg/mL] | MIC (Klebsiella pneumoniae) [µg/mL] | MIC (Pseudomonas aeruginosa [6]) [µg/mL] | MIC (Escherichia coli [7]) [µg/mL] | AUC [8] [ng·h/mL] | MIC (Bacillus cereus) [µg/mL] | MIC (Enterobacter cloacae) [µg/mL] | MIC (Proteus vulgaris) [µg/mL] | MIC (Staphylococcus aureus [9]) [µg/mL] | MIC [10] [µg/mL] | MIC (Enterococcus faecalis) [µg/mL] | MIC (Morganella morganii) [µg/mL] | SMILES | ED50 (Pseudomonas aeruginosa [3]) [mg/kg] | ED50 (Staphylococcus aureus [4]) [mg/kg] | ED50 (Escherichia coli [5]) [mg/kg]
4 | 5.9 (≈ 14.6 µM) | 8 (≈ 19.8 µM) | 0.06 (≈ 0.149 µM) | 0.06 (≈ 0.149 µM) | 1 (≈ 2.48 µM) | 0.06 (≈ 0.149 µM) | 28400 |  |  |  |  |  |  |  | C[C@H]1[C@H](N)CN1c1cc2c(cc1F)c(=O)c(C(=O)O)cn2-c1ccc(F)cc1F (single isomer, unassigned) [CETEFLOXACIN] | 64 | 7 | 4
5 |  |  | 0.015 (≈ 0.0432 µM) | 0.015 (≈ 0.0432 µM) | 0.25 (≈ 0.72 µM) | 0.015 (≈ 0.0432 µM) | 2300 | 0.06 (≈ 0.173 µM) | 0.015 (≈ 0.0432 µM) | 0.06 (≈ 0.173 µM) | 0.015 (≈ 0.0432 µM) | 0.015 (≈ 0.0432 µM) | 0.12 (≈ 0.345 µM) | 0.015 (≈ 0.0432 µM) | CC1C(N)CN1c1c(F)cc2c(=O)c(C(=O)O)cn3c2c1OC[C@@H]3C (single isomer, unassigned) | 26 | 6.9 | 5.9
6 | 16.5 (≈ 49.6 µM) | 23 (≈ 69.2 µM) | 0.015 (≈ 0.0451 µM) | 0.015 (≈ 0.0451 µM) | 0.12 (≈ 0.361 µM) | 0.015 (≈ 0.0451 µM) | 19200 | 0.015 (≈ 0.0451 µM) | 0.015 (≈ 0.0451 µM) |  | 0.06 (≈ 0.181 µM) | 0.06 (≈ 0.181 µM) | 0.12 (≈ 0.361 µM) | 0.015 (≈ 0.0451 µM) | C[C@H]1[C@H](N)CN1c1nc2c(cc1F)c(=O)c(C(=O)O)cn2C1CC1 (single isomer, unassigned) | 34 | 4.6 | 1
7 |  |  | 0.25 (≈ 0.62 µM) | 0.25 (≈ 0.62 µM) | 8 (≈ 19.8 µM) | 0.5 (≈ 1.24 µM) | 35900 | 0.5 (≈ 1.24 µM) | 1 (≈ 2.48 µM) | 2 (≈ 4.96 µM) | 0.25 (≈ 0.62 µM) | 0.25 (≈ 0.62 µM) | 4 (≈ 9.92 µM) | 1 (≈ 2.48 µM) | C[C@@H]1[C@@H](N)CN1c1cc2c(cc1F)c(=O)c(C(=O)O)cn2-c1ccc(F)cc1F | 90 | 16.1 | 10
